In publication PMC11463018 (Journal of Enzyme Inhibition and Medicinal Chemistry, 2024):

Experiments:
[1] = system: MDA-MB-231; assay: cells; assay type: cell-based; conditions: Homo sapiens, MDA-MB-231, read-out: Antiproliferative effect IC50, MDA-MB-231
[2] = target: JAK1 (Homo sapiens, UniProt P23458); assay: Kinase inhibition assay; assay type: biochemical
[3] = target: T1, HDAC6 (Homo sapiens, UniProt Q9UBN7); assay: In vitro HDAC enzyme assay; assay type: biochemical
T1 sequence (Q9UBN7 1-1215): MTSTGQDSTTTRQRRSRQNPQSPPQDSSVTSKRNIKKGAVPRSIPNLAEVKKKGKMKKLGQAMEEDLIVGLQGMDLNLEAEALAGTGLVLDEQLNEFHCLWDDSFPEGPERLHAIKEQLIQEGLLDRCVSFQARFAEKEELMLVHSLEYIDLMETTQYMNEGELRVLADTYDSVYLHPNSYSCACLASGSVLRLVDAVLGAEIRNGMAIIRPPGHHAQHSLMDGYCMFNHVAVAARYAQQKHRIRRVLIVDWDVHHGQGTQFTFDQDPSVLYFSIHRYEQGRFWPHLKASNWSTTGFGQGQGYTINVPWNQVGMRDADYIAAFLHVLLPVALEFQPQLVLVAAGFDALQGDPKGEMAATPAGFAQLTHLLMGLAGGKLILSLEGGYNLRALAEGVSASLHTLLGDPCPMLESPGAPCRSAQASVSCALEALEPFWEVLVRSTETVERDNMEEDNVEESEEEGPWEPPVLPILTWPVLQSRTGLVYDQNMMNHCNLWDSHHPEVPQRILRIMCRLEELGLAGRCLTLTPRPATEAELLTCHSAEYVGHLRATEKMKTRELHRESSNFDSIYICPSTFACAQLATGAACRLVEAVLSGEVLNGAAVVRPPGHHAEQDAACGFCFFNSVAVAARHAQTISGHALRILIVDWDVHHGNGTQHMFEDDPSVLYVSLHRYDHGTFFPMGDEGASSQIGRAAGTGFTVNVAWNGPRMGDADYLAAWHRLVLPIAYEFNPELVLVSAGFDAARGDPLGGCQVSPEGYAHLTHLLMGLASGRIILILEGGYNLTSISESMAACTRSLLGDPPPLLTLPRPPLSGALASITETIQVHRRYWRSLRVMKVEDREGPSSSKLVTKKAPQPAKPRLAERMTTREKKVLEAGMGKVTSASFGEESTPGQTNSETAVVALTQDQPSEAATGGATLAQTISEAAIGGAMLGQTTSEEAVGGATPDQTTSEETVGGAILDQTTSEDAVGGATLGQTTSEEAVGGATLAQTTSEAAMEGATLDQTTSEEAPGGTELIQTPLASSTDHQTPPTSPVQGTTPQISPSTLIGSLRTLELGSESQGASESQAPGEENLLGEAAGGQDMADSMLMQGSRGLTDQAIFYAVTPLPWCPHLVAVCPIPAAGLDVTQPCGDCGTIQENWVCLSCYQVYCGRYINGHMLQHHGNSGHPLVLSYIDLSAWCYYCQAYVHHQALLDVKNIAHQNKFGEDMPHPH

[4] = system: RPMI-8226; assay: cells; assay type: cell-based; conditions: Homo sapiens, RPMI-8226, read-out: Antiproliferative effect IC50, RPMI-8226
[5] = Microsomal stability assay; assay type: in vitro ADME; conditions: human, human liver microsomes, pH 7.4
In short: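 Human liver microsomes at 0.8 mg/mL, with magnesium chloride and potassium phosphate buffer (pH 7.4), incubated with test compound at 0.5 μM. Mix prewarmed 5 min at 37 °C, then started with NADPH. Stopped at 0, 5, 10, 15, 30, 60 or 90 min with ice-cold ethyl acetate, spun 4000 rpm for 10 min at 4 °C. Supernatant analysed by LC-MS/MS and half-life determined.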

Sequence of JAK1 (P23458 whole entry): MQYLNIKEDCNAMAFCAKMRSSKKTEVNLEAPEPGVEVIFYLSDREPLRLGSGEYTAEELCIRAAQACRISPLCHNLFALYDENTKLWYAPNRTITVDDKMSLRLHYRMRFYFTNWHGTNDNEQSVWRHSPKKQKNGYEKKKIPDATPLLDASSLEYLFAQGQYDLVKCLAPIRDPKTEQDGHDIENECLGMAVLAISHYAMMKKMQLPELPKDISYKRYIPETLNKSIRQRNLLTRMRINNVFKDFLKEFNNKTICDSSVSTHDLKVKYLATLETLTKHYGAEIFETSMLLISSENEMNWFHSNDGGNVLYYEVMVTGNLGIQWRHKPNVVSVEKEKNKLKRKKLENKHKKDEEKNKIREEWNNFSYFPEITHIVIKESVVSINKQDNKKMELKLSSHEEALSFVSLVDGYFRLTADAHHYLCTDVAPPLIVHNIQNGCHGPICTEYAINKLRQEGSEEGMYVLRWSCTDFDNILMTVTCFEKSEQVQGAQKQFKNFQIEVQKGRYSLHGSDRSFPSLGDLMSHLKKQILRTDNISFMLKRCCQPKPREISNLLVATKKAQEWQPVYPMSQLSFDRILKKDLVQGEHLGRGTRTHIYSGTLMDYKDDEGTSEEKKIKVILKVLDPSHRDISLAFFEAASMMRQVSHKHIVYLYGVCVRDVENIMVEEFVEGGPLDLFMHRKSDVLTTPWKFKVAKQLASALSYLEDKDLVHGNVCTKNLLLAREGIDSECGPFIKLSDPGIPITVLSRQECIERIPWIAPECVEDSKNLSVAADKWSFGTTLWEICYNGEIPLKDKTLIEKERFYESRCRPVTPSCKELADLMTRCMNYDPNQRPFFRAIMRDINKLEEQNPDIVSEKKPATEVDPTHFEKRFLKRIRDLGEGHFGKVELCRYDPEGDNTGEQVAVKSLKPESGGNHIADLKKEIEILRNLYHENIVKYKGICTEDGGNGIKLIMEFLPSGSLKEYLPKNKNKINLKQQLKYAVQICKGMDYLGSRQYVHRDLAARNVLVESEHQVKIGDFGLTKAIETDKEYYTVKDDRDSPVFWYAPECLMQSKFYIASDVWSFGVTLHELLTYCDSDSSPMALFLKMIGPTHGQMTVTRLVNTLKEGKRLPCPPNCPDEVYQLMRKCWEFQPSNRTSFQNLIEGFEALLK

| IC50 [1] [nM] | IC50 [2] [nM] | IC50 [3] [nM] | IC50 [4] [nM] | half-life at 0.5 μM [5] [h] | SMILES |
| --- | --- | --- | --- | --- | --- |
| – | 315 ± 15 | 13.7 ± 0.88 | – | – | Cc1cccc(-c2cccc3nc(NCc4ccc(C(=O)NO)cc4)nn23)c1 [Compound 16f, N-hydroxy-4-(((5-(m-tolyl)-[1,2, 4]triazolo[1,5-a]pyridin-2-yl)amino)methyl)benzamide] |
| – | 365 ± 25 | 9.65 ± 0.23 | – | – | O=C(NO)c1ccc(CNc2nc3cccc(-c4cccc(Cl)c4)n3n2)cc1 [Compound 16h, 4-(((5–(3-chlorophenyl)-[1,2, 4]triazolo[1,5-a]pyridin-2-yl)amino)methyl)-N-hydroxybenzamide] |
| – | 400 ± 28 | 12.2 ± 0.3 | – | – | O=C(NO)c1ccc(CNc2nc3cccc(-c4ccccc4Cl)n3n2)cc1 [Compound 16i, 4-(((5–(2-chlorophenyl)-[1,2, 4]triazolo[1,5-a]pyridin-2-yl)amino)methyl)-N-hydroxybenzamide] |
| 880 ± 60 | 295 ± 16 | 8.9 ± 0.16 | 280 ± 60 | – | O=C(NO)c1ccc(CNc2nc3cccc(-c4ccc(F)cc4)n3n2)cc1 [Compound 16j, 4-(((5–(4-fluorophenyl)-[1,2, 4]triazolo[1,5-a]pyridin-2-yl)amino)methyl)-N-hydroxybenzamide] |
| 27200 ± 1500 | – | – | 17500 ± 1000 | – | O=C(Nc1nc2cccc(-c3ccc(CN4CCS(=O)(=O)CC4)cc3)n2n1)C1CC1 [Filgotinib, reference compound] |

Further lines, the compound ahead of its results:

| SMILES | IC50 [1] [nM] | IC50 [2] [nM] | IC50 [3] [nM] | IC50 [4] [nM] | half-life at 0.5 μM [5] [h] |
| --- | --- | --- | --- | --- | --- |
| O=C(NO)c1ccc(CNc2nc3cccc(-c4ccccc4)n3n2)cc1 [Compound 16a, N-hydroxy-4-(((5-phenyl-[1,2, 4]triazolo[1,5-a]pyridin-2-yl)amino)methyl)benzamide] | 900 ± 30 | 320 ± 18 | 9.5 ± 0.72 | 460 ± 30 | – |
| COc1ccc(-c2cccc3nc(NCc4ccc(C(=O)NO)cc4)nn23)cc1 [Compound 16b, N-hydroxy-4-(((5–(4-methoxyphenyl)-[1,2, 4]triazolo[1,5-a]pyridin-2-yl)amino)methyl)benzamide] | 840 ± 40 | 146 ± 8.5 | 8.75 ± 0.46 | 290 ± 10 | – |
| COc1cccc(-c2cccc3nc(NCc4ccc(C(=O)NO)cc4)nn23)c1 [Compound 16c, N-hydroxy-4-(((5–(3-methoxyphenyl)-[1,2, 4]triazolo[1,5-a]pyridin-2-yl)amino)methyl)benzamide] | 950 ± 20 | 190 ± 10 | 8.4 ± 0.39 | 310 ± 20 | – |
| COc1ccccc1-c1cccc2nc(NCc3ccc(C(=O)NO)cc3)nn12 [Compound 16d, N-hydroxy-4-(((5–(2-methoxyphenyl)-[1,2, 4]triazolo[1,5-a]pyridin-2-yl)amino)methyl)benzamide] | – | 750 ± 30 | 10.2 ± 0.8 | – | – |
| Cc1ccc(-c2cccc3nc(NCc4ccc(C(=O)NO)cc4)nn23)cc1 [Compound 16e, N-hydroxy-4-(((5-(p-tolyl)-[1,2, 4]triazolo[1,5-a]pyridin-2-yl)amino)methyl)benzamide] | – | 304 ± 16 | 11 ± 0.7 | – | – |
| Cc1ccccc1-c1cccc2nc(NCc3ccc(C(=O)NO)cc3)nn12 [Compound 16g, N-hydroxy-4-(((5-(o-tolyl)-[1,2, 4]triazolo[1,5-a]pyridin-2-yl)amino)methyl)benzamide] | – | 550 ± 32 | 16 ± 1.1 | – | – |
| O=C(NO)c1ccc(CNc2nc3cccc(-c4ccc(Cl)c(Cl)c4)n3n2)cc1 [Compound 16k, 4-(((5–(3,4-dichlorophenyl)-[1,2, 4]triazolo[1,5-a]pyridin-2-yl)amino)methyl)-N-hydroxybenzamide] | – | 390 ± 24 | 6.15 ± 0.12 | – | – |
| O=C(NO)c1ccc(CNc2nc3cccc(-c4ccc(C(F)(F)F)cc4)n3n2)cc1 [Compound 16l, N-hydroxy-4-(((5–(4-(trifluoromethyl)phenyl)-[1,2, 4]triazolo[1,5-a]pyridin-2-yl)amino)methyl)benzamide] | – | 460 ± 8 | 11.4 ± 0.88 | – | – |
| O=C(NO)c1ccc(CNc2nc3cccc(-c4cc(C(F)(F)F)cc(C(F)(F)F)c4)n3n2)cc1 [Compound 16m, 4-(((5–(3,5-bis(trifluoromethyl)phenyl)-[1,2, 4]triazolo[1,5-a]pyridin-2-yl)amino)methyl)-N-hydroxybenzamide] | – | 685 ± 50 | 20.5 ± 0.78 | – | – |
| O=C(CCCCCCC(=O)Nc1ccccc1)NO [SAHA, vorinostat, reference compound] | – | – | – | – | 6.8 |
